Experimental data collected from several papers.
Target: Phosphatidylinositol 3-kinase C2 domain-containing subunit gamma (PIK3C2G, Homo sapiens, UniProt O75747)

Structure (SMILES) | observed | action | method | concentration | endpoint | value
Nc1ncnc2occ(-c3ccc(NC(=O)Nc4cc(C(F)(F)F)ccc4F)cc3)c12 | cell-free assay | – | – | 20 µM | remaining signal | 93%
Cc1cc(NC(=O)c2cccc3cc(-c4cccc5[nH]nc(N)c45)ccc23)ccc1F | enzyme activity | inhibitor | – | 0.1 µM | activity vs control | 103%
O=C(CSc1nc2nccnc2c(=O)n1CCc1ccccc1)Nc1nccs1 | enzyme activity | inhibitor | – | 10 µM | inhibition | 76%
Cc1ccc(NC(=O)c2ccc(C)c(C(F)(F)F)c2)cc1C#Cc1nn(C2CCC(O)CC2)c2ncnc(N)c12 (stereo not shown) | cell-free assay | – | – | 10 µM | remaining signal | 98%
Cc1ccc(C(=O)Nc2ccc(CN3CCN(C)CC3)c(C(F)(F)F)c2)cc1C#Cc1cnc2cccnn12 | cell-free assay | – | – | 23.5 nM | remaining signal | 85%
COc1cc(Cl)c(C(=O)N[C@@H](CN[C@H]2CC[C@@H](N)CC2)Cc2ccc(C#N)cc2)cc1-c1ccc(CN[C@H](C)c2ccc(C)cc2)o1 | enzyme activity | inhibitor | – | 1 µM | remaining activity | 96%
CO[C@H]1CC[C@H](CNc2ccc(S(=O)(=O)NC(=O)c3ccc(N4CCN(CC5=C(c6ccc(Cl)cc6)CC(C)(C)CC5)CC4)cc3Oc3cnc4[nH]ccc4c3)cc2[N+](=O)[O-])CC1 | cell-free assay | – | competition with immobilised ligand | 1 µM | remaining binding | 72%
C=CC(=O)Nc1cc(Nc2nccc(Nc3cc(Cl)c(F)cc3C(C)(C)O)n2)c(OC)cc1N1CC[C@@H](N(C)C)C1 | enzyme activity | inhibitor | – | 1 µM | inhibition | -3%
CN1CC(Oc2cnc(C#N)cc2-c2ccn3nc(NC(=O)C4CC4)cc3c2)C1 | enzyme activity | inhibitor | – | 1 µM | inhibition | -6%
CN(C)CC#Cc1ccc(OCCCc2sc(N3CCc4cccc(C(=O)Nc5nc6ccccc6s5)c4C3)nc2C(=O)O)c(F)c1 | cell-free assay | – | competition with immobilised ligand | 1 µM | remaining binding | 100%
CS(=O)(=O)Nc1cccc(-c2csc(NC(=O)CSc3nc4nccnc4c(=O)n3CCc3ccccc3)n2)c1 | enzyme activity | inhibitor | – | 10 µM | inhibition | 16%
Cc1ccc(C(=O)NCc2ccsc2)cc1C#Cc1cn(C(C)C)c2ncnc(N)c12 | enzyme activity | inhibitor | – | 1 µM | activity vs control | 86%
Cc1cnc(NC2CCOCC2)nc1-n1cnc(C(=O)NC(CN)c2cc(F)cc(Cl)c2)c1 (stereo not shown) | enzyme activity | inhibitor | radiometric | 1 µM | remaining activity | 100%
